Assay results from PubChem BioAssay.
The list shows a part of the results. Values without a mark were called inactive. The source made the active and inactive calls.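 The calls were made as follows, unless noted: active = mean activation over triplicate wells above the hit cutoff derived from the earlier primary screen (cut at about 11% in these data); inactive = the rest.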

What was measured:
[1] = tested on: DAF-12 nuclear receptor (Heterodera glycines), GAL4-LBD fusion; assay: H. glycines DAF-12 receptor agonists, confirmation, cell-based, luminescence, HEK293, GAL4-LBD fusion (AID 743050); conditions: HEK293 GAL4-hgDAF12 luciferase reporter, agonist mode; at 6.8 µM; hits give high values; percent of butyrate response;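 also: 0% = DMSO low control and 100% = 2 mM sodium butyrate high control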
[2] = target: Oxysterols receptor LXR-beta (Homo sapiens) (UniProt P55055); assay: LXR agonists, Gal4 luciferase reporter, confirmation, counter-screen for hgDAF-12 agonist project, cell-based, luminescence, HEK293, H. glycines campaign (AID 743051;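 active = mean activation of the triplicate above a set limit carried over from the primary screen, none filed active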); conditions: 24 h, at 6.8 µM, hits give high values
Oxysterols receptor LXR-beta (Homo sapiens), sequence (P55055 whole entry, looked up, the tested form may be a part): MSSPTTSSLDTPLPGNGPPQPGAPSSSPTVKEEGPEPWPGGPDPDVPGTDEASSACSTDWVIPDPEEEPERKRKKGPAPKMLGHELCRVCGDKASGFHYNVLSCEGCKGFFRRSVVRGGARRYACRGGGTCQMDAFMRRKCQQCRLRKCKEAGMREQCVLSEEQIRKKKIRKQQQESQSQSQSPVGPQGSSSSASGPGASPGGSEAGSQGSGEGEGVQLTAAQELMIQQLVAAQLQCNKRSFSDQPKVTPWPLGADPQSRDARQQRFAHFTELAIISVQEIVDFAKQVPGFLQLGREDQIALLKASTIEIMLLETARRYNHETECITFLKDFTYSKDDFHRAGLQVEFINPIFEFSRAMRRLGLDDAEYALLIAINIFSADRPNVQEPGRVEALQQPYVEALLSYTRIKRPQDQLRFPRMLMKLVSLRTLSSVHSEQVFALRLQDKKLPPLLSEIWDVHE
In short: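 Test system: HEK293 cells with Gal4-LXR and tk-luc reporter | Incubation: 24 h exposure, 37 °C | Signal: One-Glo luminescence after 15 min | Measure: % activation versus DMSO and positive controls | Benchmarks: DMSO low control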

[3] = target: Oxysterols receptor LXR-beta (Homo sapiens) (UniProt P55055); assay: LXR agonists, Gal4 luciferase reporter, confirmation, counter-screen for hcDAF-12 agonist project, cell-based, luminescence, HEK293, H. contortus campaign (AID 743027;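 active = mean percent activation of the reporter above a cutoff set as the average over tested compounds plus their standard deviation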); conditions: HEK293 Gal4-LXR tk-luc reporter, 24 h, at 6.8 µM, hits give high values, normalized: DMSO 0%, positive control 100%
In short: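 Material: HEK293 Gal4-LXR luciferase reporter cells. Dosing: one nominal 6.8 µM dose, 0.68% DMSO. Schedule: one-day compound treatment at 37 °C. Technique: luciferase luminescence read with One-Glo reagent. Measure: % activation. Benchmarks: DMSO low control, positive-control high control. Replicates: triplicate wells per compound.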

[4] = tested on: Nuclear hormone receptor DAF-12 (Haemonchus contortus); assay: H. contortus DAF-12 receptor agonists, confirmation, cell-based, luminescence, HEK293, lit1-tk-luc, triplicate (AID 743032;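 active = mean activation across triplicate tests above the threshold derived from the earlier primary screen, cut at about 5.5% in these data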;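 also: 0% = DMSO only wells and 100% = 3 µM Δ7-dafachronic acid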); conditions: HEK293 hcDAF-12 lit1-tk-luc reporter, at 6.8 µM, hits give high values, % of Δ7-dafachronic acid response

SMILES | activation [1] | activation [2] [%] | activation [3] [%] | activation [4]
O=C(CCSc1ccccc1)N1CCN(c2ccccc2F)CC1 | 14.2% (active) | 0.48 |  | 
c1cnc(N2CCN(c3ccc4ccccc4n3)CC2)nc1 | 16.9% (active) | 0.78 | 0.85 | 5.39%
Cc1ccc(SCCSc2ncccn2)cc1 | 14.6% (active) | 0.89 | 1.19 | 7.13% (active)
Oc1cccc2ccc(/C=C/c3ccc(Br)s3)nc12 | 15.8% (active) | 0.56 | 1.05 | 13.8% (active)
Brc1ccc2nc(N3CCCC3)sc2c1 | 12.5% (active) | 0.64 | 0.77 | 5.13%
OC(c1ccccc1)c1nc(-c2cnc3ccccc3c2)cs1 (centres undefined) | 26.4% (active) | 0.98 | 1.85 | 6.14% (active)
Cc1cccc(NC(=O)c2ccc3ccccc3n2)n1 | 17% (active) | 0.69 | 1.06 | 10.5% (active)
c1ccc(Cc2c(-c3ccco3)nc3c4ccccc4ccn23)cc1 | 16.6% (active) | 0.76 | 1.44 | 15.8% (active)
Cc1ccc(-n2cc3ccc([N+](=O)[O-])cc3n2)cc1 | 22.6% (active) | 0.97 | 2.14 | 6.7% (active)
CC(C)(C)c1ccc(/C=C/C(=O)Nc2ncccn2)cc1 | 14.8% (active) | 0.79 |  | 
Cn1c(=NC(=O)C2CC2)sc2cc(F)cc(F)c21 | 5.29% | 0.25 | -0.11 | 5.5%
Nc1ccc(C(=O)Nc2ccccc2N)cc1 | 85.4% (active) | 0.48 | 1.14 | 9.52% (active)
CN1CCN(c2ccc(NC(=O)c3ccc4c(c3)OCCO4)cc2Cl)CC1 | 9.5% | 0.88 | 1.56 | 6.28% (active)
Cn1c(NC(=O)c2ccccc2)nc2ccccc21 | 19.1% (active) | 0.86 | 1.51 | 16.7% (active)
Cn1c(=NC(=O)c2ccco2)sc2cccc(F)c21 | 22.9% (active) | 0.76 | 1.46 | 15% (active)
O=C(Nc1ncccc1O)c1ccc(C(=O)c2ccccc2)cc1 | 84.2% (active) | 0.71 | 1.21 | 8.51% (active)
Brc1ccc(-c2noc(-c3ccccc3)n2)o1 | 18.7% (active) | 0.75 | 0.77 | 7.78% (active)
O=C(NCCOc1ccccc1)c1ccccc1F | 12.7% (active) | 0.64 |  | 
O=C(c1cnn2ccccc12)N1CCc2ccccc21 | 13.2% (active) | 0.43 |  | 
O=C(NCCc1ccc(F)cc1)c1ccc2nccnc2c1 | 17% (active) | 0.74 |  | 
Clc1ccc2nc(CSc3ccccc3)cn2c1 | 13.2% (active) | 0.71 |  | 
COc1ccc(NC(=O)c2ccc(OC)cc2)cc1 | 15.9% (active) | 0.75 |  | 
O=C(NN=Cc1ccc2c(c1)CCC2)c1ccccc1O | 10.4% | 0.3 |  | 
COC(=O)c1sc(NC(=O)c2ccc(OC)cc2OC)nc1C | 7.02% | 1.05 |  | 

SMILES | activation [1] | activation [2] [%] | activation [3] [%] | activation [4]
CC1C/C(=N/NC(=O)c2cccs2)CC(C)(C)C1 (centres undefined) | 4.24% | 0.21 |  | 
O=C(NNC(=O)c1ccc(Cl)cc1Cl)c1cccs1 | 9.02% | 0.37 |  | 
CC(=O)c1cc(C#N)c(SCC(=O)C(C)(C)C)nc1C | 14.8% (active) | 0.48 |  | 
Cc1ccc(C(=O)NNc2ncnc3ccccc23)cc1 | 9.47% | 0.43 |  | 
CC(C)C(=O)Nc1cccc(C(=O)Nc2ccc3c(c2)OCO3)c1 | 14.1% (active) | 0.72 |  | 
Cc1ccccc1Nc1nc(-c2cccnc2)cs1 | 16.4% (active) | 0.7 |  | 
S=C(c1ccc(-c2ccccc2)o1)N1CCCCC1 | 16.1% (active) | 0.73 |  | 
O=C(Nc1cccc(O)c1)c1ccc(C(=O)c2ccccc2)o1 | 12.2% (active) | 0.51 |  | 
O=C(NC1CCCC1)c1cc(-c2ccccc2)on1 | 37.1% (active) | 0.75 |  | 
O=C(NCCOc1ccccc1)c1ccccc1 | 13.3% (active) | 0.69 |  | 
CS(=O)(=O)N1CCc2nc(-c3ccccc3)sc2C1 | 10.3% | 0.56 |  | 
Cc1ccc(C(=O)Nc2ccc(C)c(S(=O)(=O)N(C)C)c2)s1 | 11.2% (active) | 0.45 |  | 
CC(C)n1c(=O)[nH]c2cc(C(=O)Nc3ccccc3)ccc21 | 5.08% | 0.17 |  | 
COc1ccc(-c2cn3ccsc3n2)cc1 | 16.3% (active) | 0.84 |  | 
CC1CCCN(c2ccc(C(=O)NCCc3ccccc3)cn2)C1 (centres undefined) | 14.6% (active) | 0.64 |  | 
O=C(Nc1ccccc1)c1ccc2c(c1)OCCCO2 | 19.7% (active) | 1.02 |  | 
Cc1cnc(C(=O)N2CCCC(C(=O)c3ccc(C(F)(F)F)cc3)C2)cn1 (centres undefined) | 4.5% | 0.17 |  | 
Cc1cnc(NC(=O)c2ccccn2)s1 | 15.6% (active) | 0.63 |  | 
COc1ccc(NC(=O)Nc2ccc3nsnc3c2)cc1 | 13.8% (active) | 0.54 |  | 
CC(=O)Nc1ccc(-c2nc3ccccc3o2)cc1 | 17% (active) | 0.95 |  | 
CC(/C=N/NC(=O)c1cc(-c2ccc3ccccc3c2)n[nH]1)=C\c1ccco1 | 1.68% | 0.14 |  | 
CN(C)S(=O)(=O)c1ccc2oc(SCC(=O)Nc3ccccc3F)nc2c1 | 15.5% (active) | 0.66 |  | 
CSc1ccc(/C=N/NC(=O)c2cccc(Cl)c2)cc1 | 14.8% (active) | 0.56 |  | 
